Source: PubChem
This is a sample that favours compounds with a hit; in the whole collection about 3% have one here.
PLC-beta3 inh: blocks human PLC-beta3 enzyme activity | Purified PLC-beta3, fluorogenic substrate, fluorescence | Q01970 | 370,000 tested, 0.18% active | inhibition, % at 12.2 µM;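 note: 0% = median of compound wells on plate and 100% = full blocker control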
proKLK7 act: proKLK7 (human) activation, primary screen; purified proKLK7, EDANS-DABCYL substrate fluorescence; 100% is mature enzyme control, 0% vehicle; activation, % at 7 µM; 370,000 tested, 0.9% active; P49862;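 active = activation above the mean of all tested compounds plus 3 SD, computed per campaign excluding outliers beyond control limits, cut at about 13% in these data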
DDE Tn7 FP inh: disrupts Tn7 cyclic peptide binding to fibrin D-Dimer-E complex; inhibition, % at 8.3 µM; FP displacement of FITC-Tn7 peptide from fibrin DD(E); 0% = median of compound wells per plate; 370,000 tested, 0.13% active;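 active = inhibition above the mean of compounds falling within the control limits plus 3 SD of them, cut at about 14% in these data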;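 note: 0% = plate median of compound wells and 100% = 10 µM Aha-Tn7 peptide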
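Assay system: Human clot-derived fibrin DD(E) complex | Buffer or medium: Tris/NaCl/CaCl2 buffer, pH 7.8 | Repeats: One replicate per compound | Benchmarks: Aha-Tn7 high control | Measure: % inhibition scaled between sample-field median and high-control FP | Schedule: 10 min plus 3 h, room temperature | Signal: Fluorescence polarization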
PLCg1 inh: blocks human PLC-gamma1 enzyme activity | P19174 | purified PLC-gamma1, fluorogenic substrate, fluorescence | inhibition, % at 12.2 µM | 370,000 tested, 0.84% active; in the data active = inhibition above about 9.5%
DDE Tn6 FP inh: inhibitors of Tn6 peptide binding to human fibrin DD(E); P02675; Fibrin DD(E) TRITC-Tn6 fluorescence polarization displacement; inhibition, % at 8.3 µM; 370,000 tested, 0.21% active; AID 720509;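 active = inhibition above a per-campaign cutoff: mean of compounds within control limits plus 3 SD, cut at about 15% in these data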;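 note: 0% = median of all compound wells on the plate and 100% = blocking peptide control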
NRP1-CendR mod: alters CendR peptide binding to human NRP-1. FAM-RPARPAR peptide binding to NRP-1, fluorescence polarization. AID 602438. 360,000 tested, 0.85% active. inhibition, % at 25 µM. O14786;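 active = inhibition or corrected inhibition above about 18%, plus a signal ratio from 0.5 to 1.5, limit read from the data, passing the limit was not always enough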
PLCgamma1 ctr: counter-screen for PLC-beta3 inhibitors: inhibitors of human PLC-gamma1; shares compounds with PLCg1 inh; purified PLC-gamma1, fluorogenic substrate, fluorescence; inhibition, % at 12.3 µM; 3,300 tested, 3.1% active; in the data active = inhibition above about 9.5%
PLCbeta3 conf: human PLC-beta3 inhibition, confirmation; shares compounds with PLCg1 inh; 3,300 tested, 1% active; inhibition, % at 12.3 µM; purified PLC-beta3, fluorogenic substrate fluorescence
* hit, by the source's call; i = inactive; . = no result shown. Cut-off read from the data, not from the text of the source, unless noted: active = inhibition above about 11%; inactive = the rest.

SMILES	PLC-beta3 inh	proKLK7 act	DDE Tn7 FP inh	PLCg1 inh	DDE Tn6 FP inh	NRP1-CendR mod	PLCgamma1 ctr	PLCbeta3 conf
COC(=O)[C@]12C[C@H](CC(=O)NCCC(C)C)C(=O)N(Cc3ccc4c(c3)OCO4)C1=C[C@H](C(C)C)O[C@@H]2C1CC1	0.4	0.0	6.7	0.0	-3.3	.	.	.
O=c1cc(-c2ccccc2)nc(SCCOc2ccccc2Cl)[nH]1	0.2	0.0	-5.5	11.6*	-4.4	11.8	-2.8	-10.3
CCOc1cc(/C=C/c2nc3ccccc3c(=O)[nH]2)ccc1O	-208.8	3.6	0.8	-152.7	-14.6	-2.0	.	.
NS(=O)(=O)c1ccc(N/N=C/c2ccc(O)cc2O)c([N+](=O)[O-])c1	3.2	0.2	0.7	10.0*	-15.3	15.9	12.0*	12.8*
CC(C)Sc1nc2c(c(=O)[nH]1)C(c1cccs1)C1=C(CC(C)(C)CC1=O)N2 (configuration not stated)	-39.5	-1.1	-3.3	-30.0	-1.0	-0.4	.	.
COc1ccc(C=Nn2c(-c3ccccc3F)n[nH]c2=S)cc1OCc1ccccc1	3.1	0.5	-0.9	2.3	-6.2	.	.	.
CC1CCN(CC(CS(=O)(=O)c2ccc([N+](=O)[O-])cc2)N2CCC(C)CC2)CC1 (configuration not stated)	11.2*	-0.5	7.1	5.3	4.5	-6.7	-6.0	-3.8
COc1cc(C(=O)NC2CCCCN(Cc3ccc(Cl)cc3)C2=O)cc(OC)c1OC (configuration not stated)	-2.6	-0.8	-6.0	2.1	-2.0	.	.	.
Cc1[nH][nH]c(=O)c1C=NCc1cccs1	0.7	0.3	4.6	3.1	5.6	3.3	.	.
CCc1nnc(N/N=C/c2c(F)cccc2Cl)n1N	3.5	-0.7	-6.1	14.5*	-2.2	12.7	-8.6	-3.8
C=C1c2cccc(O)c2C(O)=C2C(=O)[C@]3(O)C(O)=C(C(N)=O)C(=O)[C@@H](N(C)C)[C@@H]3[C@@H](O)[C@H]12	-33.0	-7.6	1.7	15.3*	-5.3	13.1	-159.7	-188.1
O=C(Nc1cccc2ccccc12)c1ccccc1	1.2	-0.1	1.0	10.2*	-7.0	3.7	-70.8	-1.7
COc1cccc(C(=O)NCCN2CCN(c3ccc(Cl)cc3)CC2)c1	7.3	0.8	-1.4	9.9*	-1.1	-4.8	-5.7	-7.9
Cn1c2ccccc2c2ncn(CCN3CCOCC3)c(=O)c21	-6.8	0.2	-3.7	-4.1	10.2	-6.4	.	.
CCCNC(=O)COC(=O)CCC(=O)c1ccc(F)cc1	7.0	-0.7	-0.6	9.8*	-5.9	-5.9	-1.9	-7.1
CC(=O)c1cc(-c2cnn(Cc3ccccc3)c2)c(=O)n2c1CCC2	-20.8	-0.1	-4.7	-11.9	-7.8	.	.	.
CC1=CC2=NC(=O)/C(=C\c3ccc(OC(=O)c4ccco4)cc3)C(=N)N2O1	12.2*	0.0	-1.5	9.0	0.7	1.7	-2.3	-0.1
Cc1ccc(CNC(=O)O[C@H]2CC[C@@]34CCCN3C(=O)CCC[C@H]4[C@H]2C)cc1	5.2	.	6.4	0.2	1.2	.	.	.
CN(Cc1ccccc1F)C(=O)CCCNC(=O)c1ccc(Cl)cc1	-4.4	0.4	-0.4	11.2*	-3.2	3.0	-9.2	-5.5
COc1cccc(NC(=O)Nc2nc3ncccn3c2-c2ccc(F)c(F)c2)c1	i	3.6	12.2	-495.8	-1.5	.	.	.
CC(=O)c1ccc(S(=O)(=O)N2CCCc3ccccc32)cc1	-1.3	-0.4	-6.7	7.3	-6.9	-0.3	.	.
Cc1cc(C(=O)Nc2ccccc2N2CCCCC2)no1	8.3	0.3	-0.5	9.8*	2.3	6.8	-5.2	-21.1
CCCCOC(=O)n1c(=O)oc2cc(S(=O)(=O)N3CCCCC3)ccc21	0.7	0.1	-8.1	11.4*	-6.3	-20.0	-2.8	-1.4
Cc1ccc(OCC(=O)N2CCC3(CC2)CC(=O)c2ccccc2O3)cc1	-22.9	0.5	0.7	-15.0	0.1	-1.1	.	.
C/C=C(\C)CN1CCCC(CO)(Cc2ccccc2)C1 (configuration not stated)	-4.8	-0.1	-5.2	12.0*	-5.9	4.6	-1.6	0.1
SMILES	PLC-beta3 inh	proKLK7 act	DDE Tn7 FP inh	PLCg1 inh	DDE Tn6 FP inh	NRP1-CendR mod	PLCgamma1 ctr	PLCbeta3 conf
CCN(CC)C(=O)CC[C@H]1CC[C@]2(CCCN(Cc3ccccc3)C2)O1	1.1	-0.2	-1.3	-0.6	2.2	.	.	.
O=C(Nc1ccccc1C(=O)NCC1CCCO1)c1ccccc1 (configuration not stated)	2.4	0.6	-5.6	3.3	-7.8	4.3	.	.
CN(C)S(=O)(=O)c1cccc(C(=O)N/N=C\c2ccccc2)c1	-1.6	0.0	-0.5	-0.1	6.5	.	.	.
C=C(C)Cn1c(SCC(=O)N/N=C(\C)c2ccc([N+](=O)[O-])cc2)nnc1-c1ccc(Br)cc1	10.9*	0.2	-5.8	10.0*	-3.2	.	1.7	2.7
CCSc1cc(N2CCCC2)nc(-c2ccc(F)cc2)n1	10.8*	-1.1	-2.3	8.5	-1.8	8.0	-6.1	-3.6
C=CCN1C(=O)[C@H](CC(=O)NCc2cccs2)[C@@]2(C(=O)OCC)CCCC=C12	0.3	0.4	5.0	0.2	6.2	.	.	.
Cc1ccc(-c2[nH]nc(N)c2N=Nc2ccccc2C)cc1	-2.2	-0.1	-3.1	7.7	-4.7	3.4	.	.
O=C(CCCl)NC1CCCCN(Cc2ccc(OC(F)(F)F)cc2)C1=O (configuration not stated)	1.4	0.0	-0.8	2.8	2.2	.	.	.
CCOc1cc(CCNC(=O)c2cc3sccc3n2CC)ccc1OC	2.5	-0.1	-1.2	-2.1	2.8	.	.	.
COc1ccc(S[C@@H](CCN2CC[C@H](C)CCC2=O)c2ccccc2)cc1	7.0	0.0	-7.5	9.7*	-0.3	-2.9	-6.2	-3.0
Cn1cc(-c2nnnn2-c2ccccc2)c(=O)c2ccccc21	11.8*	0.1	3.5	4.6	-3.0	2.8	-20.7	0.3
CC(O)c1nc2ccccc2n1CC(=O)N1CCN(c2ccccc2)CC1 (configuration not stated)	3.7	0.0	-5.1	10.5*	-2.9	-0.7	-6.1	-2.9
Cc1ccc(Cn2cc(CN3[C@@H](CC(C)C)COc4cccc(F)c4S3(=O)=O)nn2)cc1	0.2	0.1	-2.2	1.3	7.5	.	.	.
CC(=O)NC[C@H]1O[C@@H](n2ccc(N)nc2=O)[C@H](O)[C@@H]1O	8.9	-0.2	-2.3	10.0*	-3.6	-7.5	-3.8	1.1
COC(=O)[C@@H]1CC[C@@](C)(c2ccc(OC)cc2)C1(C)C	8.4	-0.1	3.2	14.1*	-3.9	-0.9	-5.9	-2.3
CC[C@@H](CCCCCC#N)CCC(=O)N(c1ccccc1)c1ccccc1	1.8	0.1	10.0	2.9	-1.3	.	.	.
